Calls of active or inactive are those of the source. The calls are words filed in the database; no cut-off is given here.
Experiments:
[1] = system: Cellular tumor antigen p53 (Homo sapiens), P04637 [R273H]; test: Reactivation of transactivation function to p53 R273H mutant in human MDA-MB-468 cells assessed as increase in MDM2 mRNA expression at 6 uM incubated for 4 hrs by qRT-PCR analysis; format: cell-based; conditions: filed as activator
How it was run: (§1)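 Cells treated with DMSO or 6 µM test compound for 4 h. RNA extracted, cDNA synthesised, transcript measured by TaqMan qRT-PCR and normalised to GAPDH. Averages from triplicates of repeated experiments, with standard deviation.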

MCF7 [2] = test: Induction of apoptosis in human MCF7 cells expressing wild type p53 assessed as decrease in level of uncleaved PARP1 level at 6 to 12 uM measured after 24 hrs by western blotting analysis; format: functional, cell-based; conditions: dose 6-12 µM
How it was run: (§2)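 Cells treated with DMSO or compound at 6 or 12 µM for 24 h, then lysed in Tris-Cl pH 8.0/NaCl/glycerol/NP-40/EDTA buffer with protease inhibitors. 100 µg lysate resolved on 4-12% SDS-PAGE and blotted to PVDF. Probed with anti-PARP or anti-caspase 3, then HRP secondary and ECL. GAPDH reprobe as control.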

MDA-MB-231 [3] = test: Inhibition of colony formation in human MDA-MB-231 expressing p53 R280K mutant assessed as decrease in number of colonies at 1.5 to 24 uM incubated for 24 hrs followed by incubation in fresh medium for 10 days by methylene blue staining based analysis; format: functional, cell-based; conditions: dose 1.5-24 µM
How it was run: (§3)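 500 cells/well seeded 24 h before treatment. Cells exposed to compound or DMSO control for 24 h at 37 °C, then grown 10 days at 37 °C in RPMI with 10% FBS. Colonies fixed in methanol, stained with methylene blue and counted. Survival expressed as percent of DMSO control.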

MDA-MB-231 [4] = test: Induction of apoptosis in human MDA-MB-231 cells expressing p53 R280K mutant assessed as decrease in level of uncleaved caspase 3 level at 6 to 12 uM measured after 24 hrs by western blotting analysis; format: functional, cell-based; conditions: dose 6-12 µM; how it was run: as §2
MDA-MB-468 [5] = test: Effect on p53 R273H mutant mRNA expression in human MDA-MB-468 cells at 6 uM measured after 4 hrs by qRT-PCR analysis; format: functional, cell-based; how it was run: as §1
[6] = molecular target: Cellular tumor antigen p53 (Homo sapiens) (UniProt P04637); test: Activation of p53 in human MCF7 cells assessed as increase in NOXA mRNA expression at 6 uM incubated for 4 hrs by qRT-PCR analysis; format: cell-based; conditions: filed as activator; how it was run: as §1
MDA-MB-468 [7] = test: Antiproliferative activity against human MDA-MB-468 cells expressing p53 R273H mutant assessed as inhibition of cell growth incubated for 24 to 72 hrs by WST-1 assay; format: functional, cell-based
How it was run: (§4)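 WST-1 proliferation assay. Compound diluted in DMSO and added to cells at 1% DMSO final. 4,000 cells/well in duplicate; DMSO-only wells as control, cell-free medium wells for background.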

MCF-10A = test: Cytotoxicity against human MCF10A cells expressing wild type p53 assessed as inhibition of cell growth at 10 to 50 uM incubated for 24 to 72 hrs by WST-1 assay; format: functional, cell-based; conditions: dose 10-50 µM, time 24-72 hrs
MCF7 [8] = test: Induction of apoptosis in human MCF7 cells expressing wild type p53 assessed as increase in cleaved PARP1 level at 6 to 12 uM measured after 24 hrs by western blotting analysis; format: functional, cell-based; conditions: dose 6-12 µM; how it was run: as §2
[9] = system: Cellular tumor antigen p53 (Homo sapiens), P04637 [R273H]; test: Reactivation of transactivation function to p53 R273H mutant in human MDA-MB-468 cells assessed as increase in NOXA mRNA expression at 6 uM incubated for 4 hrs by qRT-PCR analysis; format: cell-based; conditions: filed as activator; how it was run: as §1
[10] = system: Cellular tumor antigen p53 (Homo sapiens), P04637 [R273H]; test: Reactivation of transactivation function to p53 R273H mutant in human MDA-MB-468 cells assessed as increase in p21 mRNA expression at 6 uM incubated for 4 hrs by qRT-PCR analysis; format: cell-based; conditions: filed as activator; how it was run: as §1
MDA-MB-231 [11] = test: Antiproliferative activity against human MDA-MB-231 cells expressing p53 R280K mutant assessed as inhibition of cell growth incubated for 72 hrs by WST-1 assay; format: functional, cell-based; conditions: MDA-MB-231, 72 h; how it was run: as §4
MDA-MB-468 [12] = test: Downregulation of p53 R273H mutant expression in human MDA-MB-468 cells at 6 to 12 uM measured after 24 hrs by immunoblot analysis; format: functional, cell-based; conditions: dose 6-12 µM
How it was run: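 24 h exposure to 6 or 12 μM, DMSO control. Lysis in Tris pH 8.0/NaCl/glycerol/NP-40/EDTA buffer with protease inhibitors. 20 µg (MDA-MB-231, MDA-MB-468) or 50 µg (MCF-7) of lysate run on 4-12% SDS-PAGE. Blot probed with p53 DO-1, GAPDH used for reprobe/loading. Triplicate experiments.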

MCF7 [13] = test: Upregulation of p53 mRNA expression in human MCF7 cells at 6 uM measured after 4 hrs by qRT-PCR analysis; format: functional, cell-based; how it was run: as §1
MCF7 [14] = test: Upregulation of p53 expression in human MCF7 cells at 6 to 12 uM measured after 24 hrs by immunoblot analysis; format: functional, cell-based; conditions: dose 6-12 µM
How it was run: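 Cells treated with DMSO or compound at 6 or 12 µM for 24 h and lysed. 50 µg MCF-7 lysate resolved by SDS-PAGE and probed with p53 DO-1 antibody. Reprobed with anti-GAPDH as loading control. Run in triplicate.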

[15] = system: Cellular tumor antigen p53 (Homo sapiens), P04637 [R280K]; test: Reactivation of transactivation function to p53 R280K mutant in human MDA-MB-231 cells assessed as increase in p21 mRNA expression at 6 uM incubated for 4 hrs by qRT-PCR analysis; format: cell-based; conditions: filed as activator; how it was run: as §1
MDA-MB-468 [16] = test: Induction of apoptosis in human MDA-MB-468 cells expressing p53 R273H mutant assessed as increase in level of cleaved PARP1 level at 6 to 12 uM measured after 24 hrs by western blotting analysis; format: functional, cell-based; conditions: dose 6-12 µM; how it was run: as §2
MDA-MB-231 [17] = test: Antiproliferative activity against human MDA-MB-231 cells expressing p53 R280K mutant assessed as inhibition of cell growth incubated for 24 hrs by WST-1 assay; format: functional, cell-based; conditions: MDA-MB-231, 24 h; how it was run: as §4
[18] = molecular target: Cellular tumor antigen p53 (Homo sapiens) (UniProt P04637); test: Activation of p53 in human MCF7 cells assessed as increase in p21 mRNA expression at 6 uM incubated for 4 hrs by qRT-PCR analysis; format: cell-based; conditions: filed as activator; how it was run: as §1
[19] = system: Cellular tumor antigen p53 (Homo sapiens), P04637 [R280K]; test: Reactivation of transactivation function to p53 R280K mutant in human MDA-MB-231 cells assessed as increase in NOXA mRNA expression at 6 uM incubated for 4 hrs by qRT-PCR analysis; format: cell-based; conditions: filed as activator; how it was run: as §1
MCF7 [20] = test: Inhibition of colony formation in human MCF7 cells expressing wild type p53 assessed as decrease in number of colonies at 1.5 to 24 uM incubated for 24 hrs followed by incubation in fresh medium for 10 days by methylene blue staining based analysis; format: functional, cell-based; conditions: dose 1.5-24 µM; how it was run: as §3
MDA-MB-468 [21] = test: Induction of apoptosis in human MDA-MB-468 cells expressing p53 R273H mutant assessed as decrease in level of uncleaved caspase 3 level at 6 to 12 uM measured after 24 hrs by western blotting analysis; format: functional, cell-based; conditions: dose 6-12 µM; how it was run: as §2
MDA-MB-231 [22] = test: Downregulation of p53 R280K mutant expression in human MDA-MB-231 cells at 6 to 12 uM measured after 24 hrs by immunoblot analysis; conditions: dose 6-12 µM

Compound | Activity [1] | Activity (MCF7 [2]) | inhibition (MDA-MB-231 [3]) | Activity (MDA-MB-231 [4]) | Activity (MDA-MB-468 [5]) | Activity [6] | IC50 (MDA-MB-468 [7]) | Activity (MCF-10A) | Activity (MCF7 [8]) | Activity [9] | Activity [10] | IC50 (MDA-MB-231 [11]) | inhibition (MDA-MB-468 [12]) | Activity (MCF7 [13]) | Activity (MCF7 [14]) | Activity [15] | Activity (MDA-MB-468 [16]) | IC50 (MDA-MB-231 [17]) | Activity [18] | Activity [19] | further results
[Se]=C=NCCC12CC3CC(CC(C3)C1)C2 | Active | inactive | Active | Active | inactive | Active | 6 µM | inactive | inactive | Active | Active | 6 µM | Active | Active | Active | Active | Active | 6 µM | Active | Active | inhibition (MCF7 [20]): Active; Activity (MDA-MB-468 [21]): Active; p53 R280K downregulation (active/not active) (MDA-MB-231 [22]): Active
S=C=NCCCC12CC3CC(CC(C3)C1)C2 | Active | inactive | Active | Active | inactive | Active | 12 µM | inactive | inactive | Active | Active | 12 µM | Active | Active | inactive | Active | Active | 12 µM | Active | Active | inhibition (MCF7 [20]): Active; Activity (MDA-MB-468 [21]): Active; p53 R280K downregulation (active/not active) (MDA-MB-231 [22]): Active

Source: ChEMBL document CHEMBL5038582, “Adamantyl Isothiocyanates as Mutant p53 Rescuing Agents and Their Structure-Activity Relationships” (J Med Chem, 2021)
